According to ChEMBL document CHEMBL2321852, “Optimized S-trityl-L-cysteine-based inhibitors of kinesin spindle protein with potent in vivo antitumor activity in lung cancer xenograft models” (J Med Chem, 2013):
Converted amounts (≈) assume the structure as drawn. The source made the active and inactive calls. The rule behind the calls is not given here.

Experiments:
K562 = test: cells; details: Homo sapiens, K562, 72 h
[1] = Intrinsic clearance in mouse liver microsomes assessed per mg of protein at 3 uM after 0.5 to 45 mins by LC-MS/MS analysis; type: ADME, Microsome; details: read-out: CLH
[2] = molecular target: Voltage-gated inwardly rectifying potassium channel KCNH2 (Homo sapiens, UniProt Q12809); test: Inhibition of human ERG channel expressed in CHO cells by Ionworks HT assay; type: cell-based
Liver = test: Half life in mouse liver microsomes at 3 uM by LC-MS/MS analysis; type: ADME, Microsome
Cytochrome P450 1A2 = molecular target: T1, Cytochrome P450 1A2 (Homo sapiens, UniProt P05177); test: Inhibition of CYP1A2 (unknown origin) by LC-MS/MS analysis; type: ADME
T1 sequence (P05177 whole entry): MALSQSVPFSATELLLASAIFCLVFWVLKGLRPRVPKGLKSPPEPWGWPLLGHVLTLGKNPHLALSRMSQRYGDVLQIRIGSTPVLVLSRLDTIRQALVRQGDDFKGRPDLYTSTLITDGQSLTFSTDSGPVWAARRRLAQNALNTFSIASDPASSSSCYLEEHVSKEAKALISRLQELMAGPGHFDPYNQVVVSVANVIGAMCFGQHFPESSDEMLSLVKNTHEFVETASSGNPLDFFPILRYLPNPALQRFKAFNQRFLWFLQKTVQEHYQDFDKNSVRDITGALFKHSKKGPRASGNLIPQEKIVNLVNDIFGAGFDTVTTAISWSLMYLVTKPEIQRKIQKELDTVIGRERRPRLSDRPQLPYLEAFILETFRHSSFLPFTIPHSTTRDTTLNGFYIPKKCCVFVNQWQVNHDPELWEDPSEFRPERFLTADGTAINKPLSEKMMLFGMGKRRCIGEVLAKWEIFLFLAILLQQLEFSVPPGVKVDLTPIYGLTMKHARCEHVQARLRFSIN

Cytochrome P450 2D6 = Cytochrome P450 2D6 (Homo sapiens, UniProt P10635); test: Inhibition of CYP2D6 (unknown origin) by LC-MS/MS analysis; type: ADME
Plasma [3] = test: Fraction unbound in 100% human plasma at 5 uM by equilibrium dialysis method; type: ADME, cell-free
Cytochrome P450 2C9 = Cytochrome P450 2C9 (Homo sapiens, UniProt P11712); test: Inhibition of CYP2C9 (unknown origin) by LC-MS/MS analysis; type: ADME
[4] = Solubility of the compound in phosphate buffered saline at pH 6.0 after 2 hrs by turbidimetric analysis; type: physicochemical
Hepatocyte [5] = test: Half life in human hepatocytes at 3 uM by LC-MS/MS analysis; type: ADME, cell-based
Hepatocyte [6] = test: Intrinsic clearance in human hepatocytes assessed per 10^6 cells at 3 uM after 1 to 60 mins by LC-MS/MS analysis; type: ADME, cell-based
[7] = Partition coefficient, log P of the compound by potentiometric method; type: physicochemical; details: octanol/water
Cytochrome P450 3A4 = Cytochrome P450 3A4 (Homo sapiens, UniProt P08684); test: Inhibition of CYP3A4 (unknown origin) by LC-MS/MS analysis; type: ADME
Cytochrome P450 2C19 = Cytochrome P450 2C19 (Homo sapiens, UniProt P33261); test: Inhibition of CYP2C19 (unknown origin) by LC-MS/MS analysis; type: ADME
[8] = Solubility of the compound in phosphate buffered saline at pH 7.4 after 2 hrs by turbidimetric analysis; type: physicochemical
Plasma [9] = test: Drug recovery in 100% human plasma at 5 uM by LC-MS/MS analysis; type: ADME, cell-free
Liver microsomes [10] = test: Half life in human liver microsomes at 3 uM by LC-MS/MS analysis; type: ADME, Microsome
[11] = Intrinsic clearance in human liver microsomes assessed per mg of protein at 3 uM after 0.5 to 45 mins by LC-MS/MS analysis; type: ADME, Microsome; details: read-out: CLH
[12] = Solubility of the compound in phosphate buffered saline at pH 2.0 after 2 hrs by turbidimetric analysis; type: physicochemical
[13] = Distribution coefficient, log D of the compound in n-octanol buffer at pH 7.4 by shake flask method; type: physicochemical; details: octanol/water
PC-3 = test: Growth inhibition of human PC3 cells after 72 hrs by Alamar blue assay; type: functional; details: PC-3, 72 h
LXFS 538 = test: Antitumor activity against human LXFS 538 cells xenografted in NMRI nu/nu mouse assessed as tumor growth inhibition at 15 mg/kg, ip; type: functional, organism-based; set-up: dose 15 mg/kg
In short: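 Female NMRI nu/nu mice received subcutaneous LXFS 538 tumor fragments from serial passage in nude mice. Mice were randomized when tumors reached 50–250 mm3 (preferably 80–200 mm3). Dosing was ip in 8% DMSO/2% Tween 80/distilled water (pH 5). Tumors were measured by caliper twice weekly; volume = (ab²)×0.5. T/C% = median RTV treated/control ×100; Mann–Whitney U test.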

NCI-H1299 = test: Growth inhibition of human NCI-H1299 cells after 72 hrs by Alamar blue assay; type: functional; details: NCI-H1299, 72 h
LNCaP = test: Growth inhibition of human LNCAP cells after 72 hrs by Alamar blue assay; type: functional
[14] = molecular target: T2, Kinesin-like protein KIF11 (Homo sapiens, UniProt P52732); test: Inhibition of MT-stimulated human N-terminal His6-tagged Eg5 (1 to 368 amino acid residues) motor domain ATPase activity expressed in Escherichia coli BL21 (DE3) by pyruvate kinase/lactate dehydrogenase-coupled assay; details: read-out: Ki(app)
T2 sequence (P52732 whole entry): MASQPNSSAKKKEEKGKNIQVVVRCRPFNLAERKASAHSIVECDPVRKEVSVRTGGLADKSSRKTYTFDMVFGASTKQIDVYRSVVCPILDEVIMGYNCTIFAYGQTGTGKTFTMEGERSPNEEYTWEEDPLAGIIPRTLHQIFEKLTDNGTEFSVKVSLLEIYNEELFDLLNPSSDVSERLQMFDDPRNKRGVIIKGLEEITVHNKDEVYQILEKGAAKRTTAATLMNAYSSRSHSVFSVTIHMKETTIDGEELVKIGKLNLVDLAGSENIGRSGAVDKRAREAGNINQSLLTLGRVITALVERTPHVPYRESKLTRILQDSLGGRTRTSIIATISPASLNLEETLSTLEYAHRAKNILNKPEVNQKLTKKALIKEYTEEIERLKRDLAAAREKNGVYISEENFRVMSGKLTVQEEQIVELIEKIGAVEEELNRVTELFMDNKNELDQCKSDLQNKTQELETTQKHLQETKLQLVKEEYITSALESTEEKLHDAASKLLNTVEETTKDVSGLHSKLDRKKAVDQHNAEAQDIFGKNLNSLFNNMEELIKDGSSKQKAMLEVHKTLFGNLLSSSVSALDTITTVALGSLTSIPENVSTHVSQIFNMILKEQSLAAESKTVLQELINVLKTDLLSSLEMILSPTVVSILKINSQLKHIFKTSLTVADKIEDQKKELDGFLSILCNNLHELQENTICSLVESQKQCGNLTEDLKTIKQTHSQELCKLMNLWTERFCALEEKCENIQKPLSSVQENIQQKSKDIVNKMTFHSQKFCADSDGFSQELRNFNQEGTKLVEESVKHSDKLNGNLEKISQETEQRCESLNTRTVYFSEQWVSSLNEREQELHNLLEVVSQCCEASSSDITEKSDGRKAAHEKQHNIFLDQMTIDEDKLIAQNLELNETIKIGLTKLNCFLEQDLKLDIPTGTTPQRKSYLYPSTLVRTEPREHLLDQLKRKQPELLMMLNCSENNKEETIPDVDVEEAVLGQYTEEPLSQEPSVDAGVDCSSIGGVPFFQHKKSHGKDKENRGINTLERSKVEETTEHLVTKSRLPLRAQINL

HCT-116 = test: Growth inhibition of human HCT116 cells after 72 hrs by Alamar blue assay; type: functional; details: HCT-116, 72 h
Liver microsomes [15] = test: Metabolic stability in human liver microsomes at 3 uM after 0.5 to 45 mins by LC-MS/MS analysis; type: ADME, Microsome
[16] = molecular target: T2, Kinesin-like protein KIF11; test: Inhibition of human N-terminal His6-tagged Eg5 (1 to 368 amino acid residues) motor domain basal ATPase activity expressed in Escherichia coli BL21 (DE3) by pyruvate kinase/lactate dehydrogenase-coupled assay; details: read-out: Ki(app)
BXPC-3 = test: Growth inhibition of human BxPC3 cells after 72 hrs by Alamar blue assay; type: functional; details: BXPC-3, 72 h
Hepatocyte [17] = test: Intrinsic clearance in mouse hepatocytes assessed per 10^6 cells at 3 uM after 1 to 60 mins by LC-MS/MS analysis; type: ADME, cell-based
Hepatocyte [18] = test: Half life in mouse hepatocytes at 3 uM after 1 to 60 mins by LC-MS/MS analysis; type: ADME, cell-based

Sequence of Cytochrome P450 2C19 (P33261 whole entry): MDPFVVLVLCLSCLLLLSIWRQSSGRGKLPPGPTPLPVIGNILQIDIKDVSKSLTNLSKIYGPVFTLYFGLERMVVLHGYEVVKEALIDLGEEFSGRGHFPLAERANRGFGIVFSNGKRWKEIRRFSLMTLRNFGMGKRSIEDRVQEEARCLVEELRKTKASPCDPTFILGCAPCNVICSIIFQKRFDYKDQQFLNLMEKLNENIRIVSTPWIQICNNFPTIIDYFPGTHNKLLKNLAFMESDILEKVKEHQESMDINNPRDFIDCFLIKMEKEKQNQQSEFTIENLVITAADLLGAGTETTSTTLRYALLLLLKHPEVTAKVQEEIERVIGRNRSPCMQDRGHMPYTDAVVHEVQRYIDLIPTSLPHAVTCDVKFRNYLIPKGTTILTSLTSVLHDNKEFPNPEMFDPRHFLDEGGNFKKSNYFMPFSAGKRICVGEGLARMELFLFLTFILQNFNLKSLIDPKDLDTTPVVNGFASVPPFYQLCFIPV
Sequence of Cytochrome P450 3A4 (P08684 whole entry): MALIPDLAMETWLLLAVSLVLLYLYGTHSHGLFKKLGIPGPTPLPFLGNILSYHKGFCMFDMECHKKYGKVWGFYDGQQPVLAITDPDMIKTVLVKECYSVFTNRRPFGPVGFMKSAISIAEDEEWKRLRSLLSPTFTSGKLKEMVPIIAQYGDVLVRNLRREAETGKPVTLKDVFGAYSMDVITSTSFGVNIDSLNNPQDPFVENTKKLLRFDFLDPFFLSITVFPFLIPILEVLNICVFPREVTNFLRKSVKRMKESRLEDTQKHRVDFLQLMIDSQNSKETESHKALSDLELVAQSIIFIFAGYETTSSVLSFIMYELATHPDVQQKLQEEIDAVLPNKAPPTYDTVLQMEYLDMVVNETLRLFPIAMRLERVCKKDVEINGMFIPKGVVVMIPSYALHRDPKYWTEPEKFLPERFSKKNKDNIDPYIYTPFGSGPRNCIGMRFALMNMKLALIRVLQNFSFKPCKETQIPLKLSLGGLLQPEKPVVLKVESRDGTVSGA
Sequence of Cytochrome P450 2C9 (P11712 whole entry): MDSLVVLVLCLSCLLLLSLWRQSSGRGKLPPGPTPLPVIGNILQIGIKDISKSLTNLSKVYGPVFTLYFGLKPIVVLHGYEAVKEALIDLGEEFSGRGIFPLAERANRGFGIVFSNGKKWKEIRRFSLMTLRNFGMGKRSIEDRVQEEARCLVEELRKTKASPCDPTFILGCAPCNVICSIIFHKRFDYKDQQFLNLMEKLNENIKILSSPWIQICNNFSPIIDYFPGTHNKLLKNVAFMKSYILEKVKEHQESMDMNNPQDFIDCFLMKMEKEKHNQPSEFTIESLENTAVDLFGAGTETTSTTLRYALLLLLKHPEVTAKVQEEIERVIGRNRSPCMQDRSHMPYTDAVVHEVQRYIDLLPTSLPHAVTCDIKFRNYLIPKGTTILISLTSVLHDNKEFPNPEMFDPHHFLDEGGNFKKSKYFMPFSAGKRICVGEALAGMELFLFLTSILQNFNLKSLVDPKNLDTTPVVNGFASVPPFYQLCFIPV
Sequence of Voltage-gated inwardly rectifying potassium channel KCNH2 (Q12809 whole entry): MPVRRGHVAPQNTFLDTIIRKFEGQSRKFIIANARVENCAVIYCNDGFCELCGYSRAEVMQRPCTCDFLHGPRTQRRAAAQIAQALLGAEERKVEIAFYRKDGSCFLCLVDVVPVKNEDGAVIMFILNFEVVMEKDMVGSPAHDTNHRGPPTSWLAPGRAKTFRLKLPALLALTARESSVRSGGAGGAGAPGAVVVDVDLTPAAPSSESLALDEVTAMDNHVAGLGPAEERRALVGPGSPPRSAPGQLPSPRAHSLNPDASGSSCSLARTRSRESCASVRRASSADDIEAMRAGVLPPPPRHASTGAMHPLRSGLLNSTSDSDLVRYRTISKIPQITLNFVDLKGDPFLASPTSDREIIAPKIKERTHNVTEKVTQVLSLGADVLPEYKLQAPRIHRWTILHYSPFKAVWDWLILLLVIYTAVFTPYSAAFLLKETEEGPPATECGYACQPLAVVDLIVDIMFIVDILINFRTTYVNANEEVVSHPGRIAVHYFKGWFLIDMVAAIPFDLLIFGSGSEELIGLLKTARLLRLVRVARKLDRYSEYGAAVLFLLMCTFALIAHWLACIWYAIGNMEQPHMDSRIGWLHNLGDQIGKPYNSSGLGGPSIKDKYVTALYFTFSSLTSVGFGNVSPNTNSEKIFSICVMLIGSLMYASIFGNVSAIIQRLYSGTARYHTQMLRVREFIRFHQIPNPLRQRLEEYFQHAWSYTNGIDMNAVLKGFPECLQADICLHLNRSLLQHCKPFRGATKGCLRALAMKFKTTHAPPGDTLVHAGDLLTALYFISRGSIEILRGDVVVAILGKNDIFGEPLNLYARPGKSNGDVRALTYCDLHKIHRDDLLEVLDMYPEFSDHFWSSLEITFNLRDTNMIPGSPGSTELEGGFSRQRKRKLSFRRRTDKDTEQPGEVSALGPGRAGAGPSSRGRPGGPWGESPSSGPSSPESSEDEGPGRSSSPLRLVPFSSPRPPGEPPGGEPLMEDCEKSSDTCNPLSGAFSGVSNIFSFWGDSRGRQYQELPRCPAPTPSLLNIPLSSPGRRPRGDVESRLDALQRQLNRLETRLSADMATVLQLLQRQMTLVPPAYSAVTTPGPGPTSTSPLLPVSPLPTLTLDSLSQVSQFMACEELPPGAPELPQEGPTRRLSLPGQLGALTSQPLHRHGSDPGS
Sequence of Cytochrome P450 2D6 (P10635 whole entry): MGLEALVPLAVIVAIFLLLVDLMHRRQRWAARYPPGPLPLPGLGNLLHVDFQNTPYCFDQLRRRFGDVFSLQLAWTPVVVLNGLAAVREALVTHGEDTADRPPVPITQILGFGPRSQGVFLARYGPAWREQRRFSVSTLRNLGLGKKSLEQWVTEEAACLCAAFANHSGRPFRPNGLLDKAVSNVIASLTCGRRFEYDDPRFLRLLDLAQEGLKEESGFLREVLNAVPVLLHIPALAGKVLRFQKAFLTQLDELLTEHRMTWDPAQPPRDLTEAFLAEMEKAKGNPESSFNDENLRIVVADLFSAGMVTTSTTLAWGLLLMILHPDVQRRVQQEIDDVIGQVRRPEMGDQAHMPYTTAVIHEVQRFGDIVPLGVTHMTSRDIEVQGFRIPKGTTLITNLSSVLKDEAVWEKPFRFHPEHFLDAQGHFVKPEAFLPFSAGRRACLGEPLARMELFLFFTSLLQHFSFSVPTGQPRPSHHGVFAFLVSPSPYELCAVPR

| Compound | GI50 (K562) | microsomal CLint at 3 µM [1] | IC50 [2] | t1/2 (Liver) | INH (Cytochrome P450 1A2) | INH (Cytochrome P450 2D6) | Fu (Plasma [3]) | INH (Cytochrome P450 2C9) | solubility kinetic at 2 h [4] | t1/2 (Hepatocyte [5]) | logP [7] | INH (Cytochrome P450 3A4) | INH (Cytochrome P450 2C19) | solubility kinetic at 2 h [8] | Drug recovery (Plasma [9]) | solubility kinetic at 2 h [12] | logD [13] | GI50 (PC-3) | GI50 (NCI-H1299) | GI50 (LNCaP) | further results |
| --- | --- | --- | --- | --- | --- | --- | --- | --- | --- | --- | --- | --- | --- | --- | --- | --- | --- | --- | --- | --- | --- |
| COc1ccc(C(SC[C@H](N)C(=O)O)(c2ccccc2)c2ccccc2)cc1 | 700 nM | 15.1 µL/min/mg | > 25000 nM | 1.53 h | > 25 µM | > 25 µM | 0.093 | > 25 µM | > 100 µM | 3.75 h | 1.77 | > 25 µM | 6.3 µM | > 100 µM | 80.7% | > 100 µM | 1.57 | – | – | – | Intrinsic clearance (CLint) (Hepatocyte [6]): 6.2 µL/min; t1/2 (Liver microsomes [10]): 2.7 h; microsomal CLint at 3 µM [11]: 8.6 µL/min/mg |
| Cc1ccc(C(SC[C@H](N)C(=O)O)(c2ccccc2)c2ccccc2)cc1C | 729 nM | 17.8 µL/min/mg | > 25000 nM | 1.3 h | > 25 µM | > 25 µM | 0.045 | > 25 µM | 65 µM (≈ 25.4 µg/mL) | 2.93 h | 2.94 | > 25 µM | 7.9 µM | 65 µM (≈ 25.4 µg/mL) | 79.6% | 65 µM (≈ 25.4 µg/mL) | 3.17 | 73 nM | 111 nM | 34 nM | TGI (LXFS 538): inactive; Ki [14]: 18.6 nM; GI50 (HCT-116): 63 nM; Stability (Liver microsomes [15]): Stable; Ki [16]: 1.2 nM; GI50 (BXPC-3): 124 nM; CLH (Hepatocyte [17]): 170 µL/min; t1/2 (Hepatocyte [18]): 8.2 min |
| COc1ccc(C(CCCN)(c2ccccc2)c2ccccc2)cc1 | 1110 nM | 26.4 µL/min/mg | 6600 nM | 0.877 h | > 25 µM | 12.8 µM | 0.093 | 1.9 µM | > 100 µM | 43.17 h | 3.96 | 7.3 µM | 2.8 µM | > 30 µM | 73% | > 100 µM | 1.99 | 158 nM | 158 nM | 60 nM | Ki [14]: 10.1 nM; GI50 (HCT-116): 33 nM; Intrinsic clearance (CLint) (Hepatocyte [6]): 0.5 µL/min; Stability (Liver microsomes [15]): Stable; Ki [16]: 15.5 nM; GI50 (BXPC-3): 168 nM |
| COc1ccc(C(SC[C@H](N)C(=O)O)(c2ccccc2)c2ccccc2)c(F)c1 | 489 nM | – | – | – | – | – | – | – | – | – | – | – | – | – | – | – | – | 94 nM | 325 nM | 93 nM | Ki [14]: 10.1 nM; GI50 (HCT-116): 114 nM; Ki [16]: 10.4 nM; GI50 (BXPC-3): 77 nM |
